According to ChEMBL document CHEMBL4513216, “Probing the Open Global Health Chemical Diversity Library for Multistage-Active Starting Points for Next-Generation Antimalarials” (ACS Infect Dis, 2020):

Assay: Toxicity liver stage against HepG2, at 10uM
Assay type: cell-based
Design: test concentration 10 uM, cell line HepG2-A16-CD81EGFP
Settings: human, HepG2-A16-CD81EGFP cells; read-out: INHIBITION
Summary of the method: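 Uninfected HepG2-A16-CD81EGFP cells, 3 × 10^3 per well, 1536-well, plated on prespotted compound at 10 μM final, parasite-free screening media added to match infected plates; puromycin 10 μM positive, DMSO 0.5% negative; run in parallel with 48 h PbLuc assay at 37 °C, 5% CO2; viability by CellTiter-Glo luminescence, normalized to controls.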

SMILES	cytotoxicity at 10 µM
CCN(CC)C1(Cc2cc(-c3ccccn3)on2)COC1	1.41%
COCCN1C[C@H]2CCN(C(=O)c3cc(C)on3)CC[C@H]2S1(=O)=O	-1.69%
O=C(c1ccco1)N1CCC2(CCC(=O)N2Cc2ccncc2)CC1	1.29%
CN(C)CCOCC1CN(C(=O)c2cccnc2)Cc2ccnn2C1 (configuration not stated)	5.57%
CCC1=N[C@@]2(CC[C@@H]3CN(C(=O)Nc4ccccc4)C[C@@H]32)C(=O)N1CC	2.93%
Cc1occc1C(=O)N1CC(C(=O)N2CCOCC2)C2(CCOCC2)C1 (configuration not stated)	7.37%
CCC1=N[C@@]2(CC[C@@H]3CN(S(=O)(=O)CC(C)C)C[C@@H]32)C(=O)N1CC1CC1	0.457%
COCC1CN(C(=O)C2=CCCCC2)Cc2cnn(CC3CC3)c21 (configuration not stated)	3.46%
CSCc1cccc(S(=O)(=O)Nc2cc(C)on2)c1	6.27%
CC(NC(=O)CCn1c(=O)oc2ccccc21)c1ccccn1 (configuration not stated)	-3.34%
O=C(CCn1c(C(F)(F)F)cc2cccnc21)NC1CCCC1	-14.3%
Cc1nc(C)n(CC(=O)N2CCc3ncc(Cl)cc3C2)n1	-18.8%
COc1ccccc1C1=NOC(CC2(C(=O)NCCO)CCOCC2)C1 (configuration not stated)	-26.2%
Cc1nc2ccc(C(=O)N3C[C@@H](O)[C@H](N4CCOCC4)C3)cc2[nH]1	-5.81%
Cc1nc(O)c2nnn(C[C@H]3CCCN3C(=O)c3ccc(F)cc3)c2n1	-4.28%
CCCc1noc(C(C)N2CC(n3cccn3)C2)n1 (configuration not stated)	2.13%
COCCNC(=O)N1CCN(c2cc(F)ccc2F)CC1	-5.95%
COc1ccnc(NC(Cc2ccccc2)C(=O)N(C)C)n1 (configuration not stated)	6.39%
Cn1ccc(C(=O)N2CCCC(CNS(C)(=O)=O)C2)cc1=O (configuration not stated)	0.193%
CCCS(=O)(=O)N1CCCC1c1cccc(N(C)C)c1 (configuration not stated)	1.62%
CCOc1cc(C(=O)NS(C)(=O)=O)cc(-c2ccccc2)c1OC	12.5%

SMILES	cytotoxicity at 10 µM
CC(C)NC(=O)COc1nc(C(C)(C)C)no1	-7.48%
CC(C)Cc1cc(C(=O)NCCc2ccc(S(C)(=O)=O)cc2)[nH]n1	-8.93%
O=C1N(Cc2cccc(F)c2)CCC12CCCN(c1ncc(F)cn1)C2 (configuration not stated)	0.797%
c1ccc2c(c1)CN(c1ncnc3sc4c(c13)CCNC4)CCO2	5.08%
CN1CCN([C@H]2CCN(C(=O)c3nn(C)cc3Cl)C[C@H]2CCCO)CC1	-2.86%
C[C@@H]1CN(Cc2cc3ccccc3n2C)CC[C@@]1(O)C1CC1	-2.07%
CN(C)CCC1CCCCN1Cc1cnc(-c2ccccn2)nc1 (configuration not stated)	3.74%
Cc1cnc(C(=O)N(C)Cc2nc(-c3ccccn3)no2)cn1	3.42%
CSc1nccc(N2CCC(NCc3nc(C)cc(C)n3)CC2)n1	3.41%
COc1ccc([C@@H]2CN(C(=O)Cc3cccs3)C[C@H]2NC(C)=O)cc1	-1.16%
O=C(O)c1cc(-c2ccc3c(c2)OCO3)cc(S(=O)(=O)NC2CC2)c1	2.8%
CC(C)O[C@H]1CN(Cc2cnc3c(-c4ccccc4)cnn3c2)C[C@@H]1O	3.45%
CCN1CC2(CCN(C(=O)C3CSC(C)(C)C(=O)N3)CC2)CC1=O (configuration not stated)	1.72%
Cn1nccc1C(=O)N1CCC2(CC1)COC(COc1ccccn1)C2 (configuration not stated)	-7.18%
COc1cccc(CN2CCCC3(CCN(C(=O)N4CCCC4)C3)C2)c1 (configuration not stated)	-4.34%
Cn1cc(CN2CCCC23CCN(Cc2nccn2C)CC3)cn1	-5.64%
Cc1nn(C)c(C)c1S(=O)(=O)N1C[C@@H]2C[C@@H](C)O[C@@H]2C1	0.788%
O=C(c1ccco1)N1CCOCC2(CCN(C3CCOCC3)C2)C1 (configuration not stated)	3.07%
c1cncc(C[C@H]2[C@H](N3CCOCC3)CCN2Cc2nccs2)c1	8.82%
N#Cc1cccc(CN2C[C@@H]3CN(c4ncccn4)C[C@@H]3C2)c1	8.04%
CNC(=O)[C@H]1C[C@H]2CN(Cc3ccc(OC)cc3)C[C@@H]1O2	3.02%
